Results as given in ChEMBL document CHEMBL3779802, “Synthesis of hybrid 4-deoxypodophyllotoxin-5-fluorouracil compounds that inhibit cellular migration and induce cell cycle arrest” (Bioorg Med Chem Lett, 2016).
Calls of active or inactive are those of the source. No cut-off for these calls is given here.

Key:
[1] = Cytotoxicity against human HCT8 cells assessed as growth inhibition after 48 hrs by MTT assay; format: functional, cell-based; details: HCT-8, 48 h
How it was run: (§1)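 MTT assay with 48 h drug exposure on HeLa, A549, HCT-8 and HepG2 tumour cells and normal lung fibroblast WI-38. IC50 reported as the mean of three independent experiments.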

HepG2 = assay: Cytotoxicity against human HepG2 cells assessed as growth inhibition after 48 hrs by MTT assay; format: functional, cell-based; details: HepG2, 48 h; how it was run: as §1
A549 [2] = assay: Cytotoxicity against human A549 cells assessed as growth inhibition after 48 hrs by MTT assay; format: functional, cell-based; details: A549, 48 h; how it was run: as §1
[3] = Cytotoxicity against human WI38 cells assessed as growth inhibition after 48 hrs by MTT assay; format: cell-based; details: WI-38, 48 h; how it was run: as §1
HeLa = assay: Cytotoxicity against human HeLa cells assessed as growth inhibition after 48 hrs by MTT assay; format: functional, cell-based; how it was run: as §1
A549 [4] = assay: Upregulation of cdc2 expression in human A549 cells at 0.5 to 2 uM after 24 hrs by Western blot analysis; format: functional, cell-based
How it was run: (§2)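 Western blot for cdc2, p-cdc2 and cyclin B1 in A549 cells treated with vehicle, 0.5 or 2 μM for 24 h.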

A549 [5] = assay: Downregulation of p-cdc2 expression in human A549 cells at 0.5 to 2 uM after 24 hrs by Western blot analysis; format: functional, cell-based; how it was run: as §2
A549 [6] = assay: Antimigratory activity in human A549 cells at 1 uM after 12 hrs by crystal violet staining based transwell migration assay; format: functional; details: A549, 12 h
How it was run: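 Transwell migration of A549 cells exposed to vehicle, 0.3 or 1 μM for 12 h. Stained migrated cells imaged at 200× and counted. Inhibition expressed relative to untreated control; mean ± SD of three independent experiments.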

A549 [7] = assay: Induction of apoptosis in human A549 cells assessed as nuclear fragmentation at 0.3 to 1 uM after 24 hrs by DAPI staining based fluorescence microscopy; format: functional, cell-based
How it was run: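 A549 cells treated with 0, 0.3 or 1 μM for 24 h, stained with DAPI and viewed by fluorescence microscopy at 200×. Nuclei scored for fragmentation and loss of normal morphology.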

A549 [8] = assay: Cell cycle arrest in human A549 cells assessed as decrease in cell level at G1 phase after 24 hrs by propidium iodide staining based flow cytometry; format: functional
A549 [9] = assay: Cell cycle arrest in human A549 cells assessed as accumulation at G2/M phase at 0.5 uM after 24 hrs by propidium iodide staining based flow cytometry (reference value: 22.4%); format: functional
A549 [10] = assay: Cell cycle arrest in human A549 cells assessed as accumulation at S phase at 0.5 uM after 24 hrs by propidium iodide staining based flow cytometry (reference value: 19.3%); format: functional
A549 [11] = assay: Cell cycle arrest in human A549 cells assessed as accumulation at G1 phase at 0.5 uM after 24 hrs by propidium iodide staining based flow cytometry (reference value: 58.3%); format: functional
A549 [12] = assay: Cell cycle arrest in human A549 cells assessed as accumulation at G2/M phase after 24 hrs by propidium iodide staining based flow cytometry; format: functional
A549 [13] = assay: Upregulation of cyclinB1 expression in human A549 cells at 0.5 to 2 uM after 24 hrs by Western blot analysis; format: functional, cell-based; how it was run: as §2
A549 [14] = assay: Cell cycle arrest in human A549 cells assessed as accumulation at S phase at 0.1 uM after 24 hrs by propidium iodide staining based flow cytometry (reference value: 19.3%); format: functional
A549 [15] = assay: Downregulation of MMP-9 expression in human A549 cells at 0.5 to 2 uM after 24 hrs by Western blot analysis; format: functional, cell-based
A549 [16] = assay: Downregulation of MMP-9 expression in human A549 cells at 0.1 to 5 uM after 24 hrs by ELISA; format: functional, cell-based
How it was run: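 MMP-9 in A549 cells measured by ELISA after 24 h exposure to 0, 0.1, 0.5, 1.5 or 5.0 μM. Mean ± SD, n = 3.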

A549 [17] = assay: Upregulation of TIMP-1 expression in human A549 cells at 0.1 to 5 uM after 24 hrs by ELISA; format: functional, cell-based
A549 [18] = assay: Cell cycle arrest in human A549 cells assessed as accumulation at G2/M phase at 0.1 uM after 24 hrs by propidium iodide staining based flow cytometry (reference value: 22.4%); format: functional
A549 [19] = assay: Upregulation of TIMP-1 expression in human A549 cells at 0.5 to 2 uM after 24 hrs by Western blot analysis; format: functional, cell-based
A549 [20] = assay: Cell cycle arrest in human A549 cells assessed as accumulation at G1 phase at 0.1 uM after 24 hrs by propidium iodide staining based flow cytometry (reference value: 58.3%); format: functional

Compound | IC50 [1] | IC50 (HepG2) | IC50 (A549 [2]) | IC50 [3] | IC50 (HeLa) | further results
COc1cc([C@@H]2c3cc4c(cc3C[C@H]3COC(=O)[C@@H]32)OCO4)cc(OC)c1O [4'-DEMETHYLDEOXYPODOPHYLLOTOXIN] | 9.81 µM | 16.5 µM | 3.9 µM | 78.5 µM | – | –
COc1cc([C@@H]2c3cc4c(cc3C[C@H]3COC(=O)[C@@H]32)OCO4)cc(OC)c1OC(=O)NCCCCCCNC(=O)Cn1cc(F)c(=O)[nH]c1=O | 2.04 µM | 11.7 µM | 0.14 µM | 87 µM | 13.2 µM | –
COc1cc([C@@H]2c3cc4c(cc3C[C@H]3COC(=O)[C@@H]32)OCO4)cc(OC)c1OC(=O)N1CCN(C(=O)Cn2cc(F)c(=O)[nH]c2=O)CC1 | 17.6 µM | 14.3 µM | 2.41 µM | 121 µM | 11.2 µM | –
COc1cc([C@@H]2c3cc4c(cc3C[C@H]3COC(=O)[C@@H]32)OCO4)cc(OC)c1OC(=O)NCCCNC(=O)Cn1cc(F)c(=O)[nH]c1=O | 5.26 µM | > 100 µM | 11.7 µM | 109 µM | 15.8 µM | –
COc1cc([C@@H]2c3cc4c(cc3C[C@H]3COC(=O)[C@@H]32)OCO4)cc(OC)c1OC(=O)CCC(=O)NCCCCCCNC(=O)Cn1cc(F)c(=O)[nH]c1=O | 1.01 µM | 0.45 µM | 0.27 µM | 114 µM | 4.03 µM | Activity (A549 [4]): Active; Activity (A549 [5]): Active; inhibition at 1 µM (A549 [6]): 47%; Activity (A549 [7]): Active; Activity (A549 [8]): Dose-dependent effect; Activity (A549 [9]): 64.5%; Activity (A549 [10]): 35.4%; Activity (A549 [11]): 0.1%; Activity (A549 [12]): Dose-dependent effect; Activity (A549 [13]): Active; Activity (A549 [14]): 45.1%; Activity (A549 [15]): Active; Activity (A549 [16]): Active; Activity (A549 [17]): Active; Activity (A549 [18]): 47.2%; Activity (A549 [19]): Active; Activity (A549 [20]): 7.7%
COc1cc([C@@H]2c3cc4c(cc3C[C@H]3COC(=O)[C@@H]32)OCO4)cc(OC)c1OC(=O)CCC(=O)N1CCN(C(=O)Cn2cc(F)c(=O)[nH]c2=O)CC1 | 9.01 µM | 11.5 µM | 1.35 µM | 112 µM | 15 µM | –
O=c1[nH]cc(F)c(=O)[nH]1 [FLUOROURACIL] | 32.3 µM | 41.6 µM | – | 38.9 µM | – | –
COc1cc([C@@H]2c3cc4c(cc3C[C@H]3COC(=O)[C@@H]32)OCO4)cc(OC)c1OC(=O)NCCCCNC(=O)Cn1cc(F)c(=O)[nH]c1=O | 8.53 µM | 22.3 µM | 23.9 µM | 85.5 µM | 9.58 µM | –
COc1cc([C@@H]2c3cc4c(cc3C[C@H]3COC(=O)[C@@H]32)OCO4)cc(OC)c1OC(=O)N1CCN(CCCCn2cc(F)c(=O)[nH]c2=O)CC1 | 9.18 µM | 20.2 µM | 2.14 µM | 104 µM | 13.2 µM | –
COc1cc([C@@H]2c3cc4c(cc3[C@@H](O[C@@H]3O[C@@H]5CO[C@@H](C)O[C@H]5[C@H](O)[C@H]3O)[C@H]3COC(=O)[C@H]23)OCO4)cc(OC)c1O [ETOPOSIDE] | 10.9 µM | 27.1 µM | 23.9 µM | 35.8 µM | 12.1 µM | –
